Here are results for three molecules from PMC12423902 (ACS Omega, 2025).

Where two headings read alike, the source gives them in different places.

Data set [1] deals with T1, FASN (Gallus gallus, UniProt P12276). The data set is described as follows: FASN overall reaction inhibition. The data set is classed as biochemical, chicken. A digest of the protocol:
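Overall reaction of purified chicken liver FASN at 37 °C, read as initial rate of NADPH absorbance loss at 340 nm. The test compound was added before the last substrate, which started the reaction; DMSO was below 0.5% (v/v). Relative activity was Ai/A0 × 100%. IC50 came from a plot of relative activity versus concentration. Single-point data at 10.0 μM are mean ± SD, n = 3 independent experiments.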

Data set [2] concerns the target T1, FASN. The conditions noted are these: read-out: IC50, FASN inhibition; literature value; ref number not given; cited from earlier work.
Data set [3] deals with FASN ER domain (enoyl reduction) (Gallus gallus, UniProt P12276). Put plainly: enoyl reduction partial reaction of FASN. The format is biochemical, chicken. Particulars: 10.0 μM phloretin. An outline of the steps:
(§1)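 Chicken liver FASN was purified by two-step ammonium sulfate precipitation, DEAE-cellulose and Blue-Sepharose chromatography, and stored at −70 °C. Partial reactions (β-ketoacyl reduction, enoyl reduction, AcAc-CoA reduction) were run at 37 °C after 10 min equilibration. The test compound was at 10.0 μM, with DMSO below 0.5% (v/v). Initial velocity came from the NADPH decrease at 340 nm. Relative activity was Ai/A0 × 100%, given as mean ± SD of three independent experiments.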

The next data set concerns MCF-7. Put plainly: cell viability assay. The data set is classed as cell-based. Particulars: Homo sapiens, MCF7, 24 h, read-out: IC50, cell viability. A digest of the protocol:
(§2)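 Cells were grown in DMEM with 10% FBS at 37 °C and 5% CO2. They were seeded at 1 × 10^6 cells/mL and allowed to attach overnight before treatment. Medium was then replaced with drug-free medium containing CCK-8 reagent, incubated 1 h at 37 °C, and read at 450 nm. Six replicates were run on three separate occasions.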

Data set [4] relates to intracellular TG content in breast cancer cells (MDA-MB-231, MCF-7). Put plainly: triglyceride. The data set is classed as cell-based, human. The conditions noted are these: 24 h, p < 0.001.
Data set [5] addresses FASN (MAT, KR, DH, ER domains and ACP; AcAc-CoA reaction) (Gallus gallus, UniProt P12276). The data set is described as follows: AcAc-CoA reduction reaction of FASN. The data set is classed as biochemical, chicken. Particulars: 10.0 μM phloretin. An outline of the steps:
as §1

For data set [6], the system named is FASN expression in MDA-MB-231 and MCF-7 cells. Put plainly: Western blot analysis of FASN expression in breast cancer cells. The format is cell-based, human. The conditions noted are these: 60–90 μM, 24 h, both cell lines. An outline of the steps:
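Cells in DMEM/10% FBS were treated 24 h with test compound, washed with PBS, lysed in RIPA and sonicated. Protein was measured by BCA, and 20 μg per lane was run on 8% SDS-PAGE and transferred to PVDF. Membranes were blocked in 5% milk, probed overnight at 4 °C with rabbit monoclonal anti-FASN and anti-β-actin, then an HRP anti-rabbit secondary. Detection was by ECL, with densitometry normalized to β-actin; mean ± SD, n = 3.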
In general terms: Immunoblotting shows a protein as a band on a membrane.

For data set [7] the following is noted: ref number not given, cited from earlier work.
The subject of a further data set is MDA-MB-231. Put plainly: cell viability assay. The data set is classed as cell-based. The conditions noted are these: Homo sapiens, MDA-MB-231, 24 h, read-out: IC50, cell viability. An outline of the steps: as §2
In data set [8] the target is T1, FASN. Put plainly: enzyme kinetics study. The format is biochemical, chicken. The conditions noted are these: for Ki: Inhibition constant K is. A digest of the protocol: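 Purified chicken FASN, overall reaction at 340 nm (NADPH). One substrate was varied with the others fixed. Ac-CoA varied with Mal-CoA 10 μM and NADPH 35 μM, test compound 0–5.86 μM. Mal-CoA varied with Ac-CoA 3 μM and NADPH 35 μM, test compound 0–6.88 μM. NADPH varied with Ac-CoA 3 μM and Mal-CoA 10 μM, test compound 0–9.12 μM. Lineweaver–Burk plots; Kis/Kii from secondary plots; points are means of 2–5 experiments.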

The target in data set [9] is intracellular FASN in breast cancer cells (MDA-MB-231, MCF-7) (Homo sapiens, UniProt P49327). The data set is described as follows: intracellular FASN activity assay. The format is cell-based. An outline of the steps:
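After 24 h exposure, cells were trypsinized, washed three times and resuspended in cold PBS. They were sonicated at 4 °C and spun at 12,000 g for 15 min at 4 °C. Supernatant was assayed in 25 mM K-phosphate (pH 7.0) with 0.25 mM EDTA, 0.25 mM DTT, 30 μM Ac-CoA and 350 μM NADPH. Background A340 was read for 60 s, then Mal-CoA was added and FAS-dependent NADPH oxidation read for 60 s more. Mean ± SD, n = 3; ANOVA with Tukey.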

The target in data set [10] is T1, FASN. The data set is described as follows: time-dependent. The format is biochemical, chicken. A digest of the protocol: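 FASN was incubated at 25 °C with various test compound concentrations. Aliquots taken at set intervals were assayed for residual overall activity. kobs came from ln(At/A0) = −kobs·t. For substrate protection, Ac-CoA, Mal-CoA or NADPH (10 μM each) was present during inactivation, compared with no substrate. In a separate series, FASN (0.60 μM) was preincubated with 6.6 μM test compound plus rising Ac-CoA, and 1/kobs was plotted against Ac-CoA.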

A further data set addresses FASN KR domain (Gallus gallus, UniProt P12276). The data set is described as follows: time-dependent inhibition of the KR domain. The format is biochemical, chicken.
In data set [11] the target is FASN KR domain (β-ketoacyl reduction) (Gallus gallus, UniProt P12276). Put plainly: β-ketoacyl reduction partial reaction of FASN. The format is biochemical, chicken. Particulars: 10.0 μM phloretin. An outline of the steps: as §1

T1 sequence (P12276 2-2512 limits assumed): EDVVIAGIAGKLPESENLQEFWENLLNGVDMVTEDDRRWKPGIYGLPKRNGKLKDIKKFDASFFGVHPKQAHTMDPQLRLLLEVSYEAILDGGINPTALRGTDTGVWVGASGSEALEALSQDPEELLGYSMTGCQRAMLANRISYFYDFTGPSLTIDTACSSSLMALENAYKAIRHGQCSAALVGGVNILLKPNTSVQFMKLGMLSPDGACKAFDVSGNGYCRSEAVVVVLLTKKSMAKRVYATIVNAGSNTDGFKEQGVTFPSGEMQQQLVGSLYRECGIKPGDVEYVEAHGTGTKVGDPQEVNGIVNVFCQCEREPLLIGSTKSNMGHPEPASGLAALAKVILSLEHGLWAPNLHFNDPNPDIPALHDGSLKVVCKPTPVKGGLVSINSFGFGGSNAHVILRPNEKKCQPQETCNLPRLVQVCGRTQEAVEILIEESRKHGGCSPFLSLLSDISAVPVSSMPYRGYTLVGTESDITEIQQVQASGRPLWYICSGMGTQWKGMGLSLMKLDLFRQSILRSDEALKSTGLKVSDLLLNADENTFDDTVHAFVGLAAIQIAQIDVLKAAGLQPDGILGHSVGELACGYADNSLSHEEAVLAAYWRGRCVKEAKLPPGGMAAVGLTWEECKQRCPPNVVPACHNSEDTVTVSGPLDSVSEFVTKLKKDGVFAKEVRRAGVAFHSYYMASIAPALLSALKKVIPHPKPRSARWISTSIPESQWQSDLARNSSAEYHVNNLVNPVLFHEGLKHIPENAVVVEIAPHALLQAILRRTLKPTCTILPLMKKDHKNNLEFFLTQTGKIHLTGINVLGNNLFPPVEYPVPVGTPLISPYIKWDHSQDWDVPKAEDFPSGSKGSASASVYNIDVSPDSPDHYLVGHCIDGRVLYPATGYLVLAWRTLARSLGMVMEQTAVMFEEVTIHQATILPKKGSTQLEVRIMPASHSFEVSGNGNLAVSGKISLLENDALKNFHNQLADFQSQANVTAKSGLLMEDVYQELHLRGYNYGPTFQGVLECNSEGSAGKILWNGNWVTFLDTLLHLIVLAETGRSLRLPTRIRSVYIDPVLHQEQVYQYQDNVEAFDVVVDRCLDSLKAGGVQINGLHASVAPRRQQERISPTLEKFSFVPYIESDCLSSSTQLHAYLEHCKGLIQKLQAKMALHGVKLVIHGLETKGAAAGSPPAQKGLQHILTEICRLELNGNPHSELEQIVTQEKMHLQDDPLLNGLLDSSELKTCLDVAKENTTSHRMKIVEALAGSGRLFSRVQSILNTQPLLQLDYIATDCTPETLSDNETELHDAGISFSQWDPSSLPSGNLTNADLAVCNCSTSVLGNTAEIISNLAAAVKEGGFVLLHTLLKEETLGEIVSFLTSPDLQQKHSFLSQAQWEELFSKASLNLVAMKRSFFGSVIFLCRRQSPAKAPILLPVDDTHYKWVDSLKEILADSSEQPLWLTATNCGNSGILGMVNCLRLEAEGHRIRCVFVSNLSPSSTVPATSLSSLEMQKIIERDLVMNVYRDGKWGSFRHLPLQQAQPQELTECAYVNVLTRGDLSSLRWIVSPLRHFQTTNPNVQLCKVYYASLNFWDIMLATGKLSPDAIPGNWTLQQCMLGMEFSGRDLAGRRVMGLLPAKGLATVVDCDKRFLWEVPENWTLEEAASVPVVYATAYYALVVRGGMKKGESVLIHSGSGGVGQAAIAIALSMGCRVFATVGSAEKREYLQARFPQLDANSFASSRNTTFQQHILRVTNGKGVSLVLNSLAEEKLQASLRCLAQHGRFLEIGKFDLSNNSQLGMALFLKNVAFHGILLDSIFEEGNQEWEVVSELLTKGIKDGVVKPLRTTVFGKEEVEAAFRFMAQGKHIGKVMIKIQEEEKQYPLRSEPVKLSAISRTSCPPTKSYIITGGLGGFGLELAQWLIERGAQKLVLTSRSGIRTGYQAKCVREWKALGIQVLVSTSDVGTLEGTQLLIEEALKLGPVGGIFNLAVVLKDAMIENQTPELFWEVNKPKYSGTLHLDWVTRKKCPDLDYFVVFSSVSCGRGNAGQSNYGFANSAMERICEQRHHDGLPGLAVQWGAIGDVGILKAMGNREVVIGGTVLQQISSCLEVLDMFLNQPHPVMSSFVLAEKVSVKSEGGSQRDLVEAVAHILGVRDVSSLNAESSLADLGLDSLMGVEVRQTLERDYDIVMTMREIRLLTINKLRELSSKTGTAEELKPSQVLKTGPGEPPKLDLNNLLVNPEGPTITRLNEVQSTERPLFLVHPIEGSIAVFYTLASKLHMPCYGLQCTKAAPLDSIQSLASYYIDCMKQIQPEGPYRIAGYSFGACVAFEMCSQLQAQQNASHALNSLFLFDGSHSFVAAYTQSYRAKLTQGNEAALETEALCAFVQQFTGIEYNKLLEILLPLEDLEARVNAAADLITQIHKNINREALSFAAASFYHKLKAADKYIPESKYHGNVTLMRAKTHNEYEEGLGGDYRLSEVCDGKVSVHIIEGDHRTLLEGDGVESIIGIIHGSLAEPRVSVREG
Sequence of intracellular FASN in breast cancer cells (MDA-MB-231, MCF-7) (P49327 whole entry): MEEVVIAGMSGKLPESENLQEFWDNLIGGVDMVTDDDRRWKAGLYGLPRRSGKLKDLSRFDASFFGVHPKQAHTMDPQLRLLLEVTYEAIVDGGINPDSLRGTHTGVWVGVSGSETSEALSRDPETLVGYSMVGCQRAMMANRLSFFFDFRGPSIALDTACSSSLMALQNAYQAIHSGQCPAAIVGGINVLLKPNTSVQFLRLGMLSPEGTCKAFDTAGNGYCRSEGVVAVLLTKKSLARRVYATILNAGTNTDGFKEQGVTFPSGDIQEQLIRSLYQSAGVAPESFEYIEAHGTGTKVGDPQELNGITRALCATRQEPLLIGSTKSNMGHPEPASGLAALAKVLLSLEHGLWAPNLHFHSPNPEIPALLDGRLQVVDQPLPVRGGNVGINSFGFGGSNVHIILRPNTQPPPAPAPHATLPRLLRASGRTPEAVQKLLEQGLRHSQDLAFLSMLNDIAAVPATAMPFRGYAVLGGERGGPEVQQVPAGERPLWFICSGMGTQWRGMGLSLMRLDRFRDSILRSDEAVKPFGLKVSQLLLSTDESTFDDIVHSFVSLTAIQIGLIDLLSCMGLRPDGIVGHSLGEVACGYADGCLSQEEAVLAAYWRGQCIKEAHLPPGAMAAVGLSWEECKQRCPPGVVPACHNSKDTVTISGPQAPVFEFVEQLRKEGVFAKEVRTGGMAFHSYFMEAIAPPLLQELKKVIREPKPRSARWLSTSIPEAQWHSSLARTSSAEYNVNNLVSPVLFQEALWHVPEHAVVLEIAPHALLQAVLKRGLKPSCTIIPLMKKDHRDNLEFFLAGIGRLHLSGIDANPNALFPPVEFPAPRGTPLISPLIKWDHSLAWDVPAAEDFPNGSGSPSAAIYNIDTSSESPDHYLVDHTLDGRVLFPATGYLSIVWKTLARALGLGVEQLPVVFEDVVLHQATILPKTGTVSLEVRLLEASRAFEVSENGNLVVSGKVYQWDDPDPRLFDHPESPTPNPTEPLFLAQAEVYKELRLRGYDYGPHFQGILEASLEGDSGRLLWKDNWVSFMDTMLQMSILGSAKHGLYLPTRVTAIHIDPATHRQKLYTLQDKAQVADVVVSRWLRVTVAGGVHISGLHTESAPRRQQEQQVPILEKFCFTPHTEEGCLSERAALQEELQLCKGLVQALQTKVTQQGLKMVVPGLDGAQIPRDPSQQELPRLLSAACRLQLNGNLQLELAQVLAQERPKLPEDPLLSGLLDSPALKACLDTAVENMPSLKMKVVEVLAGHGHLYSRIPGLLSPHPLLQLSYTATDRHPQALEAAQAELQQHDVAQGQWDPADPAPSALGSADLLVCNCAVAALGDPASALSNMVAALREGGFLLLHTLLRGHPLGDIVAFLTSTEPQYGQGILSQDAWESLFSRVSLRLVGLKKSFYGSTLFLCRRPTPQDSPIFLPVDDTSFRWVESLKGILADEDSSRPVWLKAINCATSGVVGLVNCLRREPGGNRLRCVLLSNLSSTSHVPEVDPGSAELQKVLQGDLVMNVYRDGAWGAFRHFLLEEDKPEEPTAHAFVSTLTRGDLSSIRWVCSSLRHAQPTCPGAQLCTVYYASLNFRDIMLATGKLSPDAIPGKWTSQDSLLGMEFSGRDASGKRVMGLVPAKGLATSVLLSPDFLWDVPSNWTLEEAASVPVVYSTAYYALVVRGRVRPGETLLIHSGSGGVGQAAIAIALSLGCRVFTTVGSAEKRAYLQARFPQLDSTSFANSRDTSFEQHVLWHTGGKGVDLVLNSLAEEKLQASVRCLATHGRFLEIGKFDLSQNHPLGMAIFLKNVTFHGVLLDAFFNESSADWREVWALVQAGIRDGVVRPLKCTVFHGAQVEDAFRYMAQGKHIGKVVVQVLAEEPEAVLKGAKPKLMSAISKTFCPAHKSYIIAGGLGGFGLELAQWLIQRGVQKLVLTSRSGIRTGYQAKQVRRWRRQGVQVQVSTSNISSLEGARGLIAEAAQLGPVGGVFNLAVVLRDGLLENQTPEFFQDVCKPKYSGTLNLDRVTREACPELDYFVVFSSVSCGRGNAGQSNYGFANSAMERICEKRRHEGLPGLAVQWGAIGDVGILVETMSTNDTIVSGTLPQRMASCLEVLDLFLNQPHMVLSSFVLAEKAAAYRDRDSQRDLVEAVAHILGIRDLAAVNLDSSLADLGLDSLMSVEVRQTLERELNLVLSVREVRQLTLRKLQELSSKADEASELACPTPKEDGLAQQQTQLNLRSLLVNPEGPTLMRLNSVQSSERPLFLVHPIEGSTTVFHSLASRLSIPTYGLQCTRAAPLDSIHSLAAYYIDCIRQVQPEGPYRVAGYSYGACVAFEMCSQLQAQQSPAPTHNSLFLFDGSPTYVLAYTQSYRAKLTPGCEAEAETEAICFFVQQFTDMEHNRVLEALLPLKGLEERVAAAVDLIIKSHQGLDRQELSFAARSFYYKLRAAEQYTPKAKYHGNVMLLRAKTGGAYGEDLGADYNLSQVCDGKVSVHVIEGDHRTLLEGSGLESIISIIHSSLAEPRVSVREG
Sequence of FASN KR domain (P12276 2-2512 limits assumed): as the sequence (P12276 2-2512 limits assumed) above
Sequence of FASN (MAT, KR, DH, ER domains and ACP; AcAc-CoA reaction) (P12276 2-2512 limits assumed): as above
Sequence of FASN ER domain (enoyl reduction) (P12276 2-2512 limits assumed): as above

Usually IC50 stands for the concentration needed to halve the response being measured. In the case of `O=C(O[C@@H]1Cc2c(O)cc(O)cc2O[C@@H]1c1cc(O)c(O)c(O)c1)c1cc(O)c(O)c(O)c1` [EGCG, epigallocatechin gallate, reference compound], the IC50 is 50.5 ± 0.75 µM at FASN [1] (read-out: IC50, FASN overall reaction activity, chicken liver FASN, 37 °C) and 52 µM at FASN [2].
With `C/C=C/C/C=C/CCC(=O)[C@H]1O[C@H]1C(N)=O` [cerulenin], the half-inhibitory concentration (IC50) on FASN [2] is 89 µM.
By inhibition is commonly meant the percentage by which the read-out fell short of the control. Usually Cmax stands for the maximum level reached in the sampled fluid or tissue. What is called Ki is the dissociation constant of the complex between target and ligand, obtained from inhibition or displacement. Consider `O=C(CCc1ccc(O)cc1)c1c(O)cc(O)cc1O` [phloretin, β-(4-hydroxyphenyl)-2,4,6-trihydroxypropiophenone], for which the “enoyl reduction activity suppressed” value in data set [3] is 4.8%. The half-maximal inhibitory concentration (IC50) against FASN [1] turned out to be 4.9 ± 0.66 µM; in the data set on MCF-7, 101 µM; in the data set with MDA-MB-231, 81.4 µM. On FASN [1] (read-out: inhibition of overall FASN activity), the inhibition at 10 µM was 81%. Moreover, the “cellular TG levels” value in data set [4] is “marked concentration-dependent reduction”. In addition, the “AcAc-CoA reaction activity remained” value in data set [5] is on record as 91.2%. In addition, the FASN protein content result in [6] was “significantly decreased”. Besides, the “time of Cmax postdose” value in data set [7] (Sprague–Dawley rats, single 100 mg/kg dose) is 15 min. In addition, the Cmax in data set [7] (oral doses of 200 and 300 mg/kg) is < 10 µM. Further, the oral bioavailability in data set [7] (rats, oral and intravenous routes) is recorded as 8.676%. The results for the Ki at FASN [8] (substrate Ac-CoA) and on FASN [8] (substrate Mal-CoA) were 3.46 µM and 5.69 µM, respectively. The Inhibitory manner result was “Competitive” at FASN [8] (substrate Ac-CoA varied, Mal-CoA 10 μM, NADPH 35 μM); “Mixed competitive and noncompetitive” at FASN [8] (substrate Mal-CoA varied, Ac-CoA 3 μM, NADPH 35 μM); “Uncompetitive” on FASN [8] (substrate NADPH varied, Ac-CoA 3 μM, Mal-CoA 10 μM). Also, the “Inhibition constant K ii” value on FASN [8] (substrate Mal-CoA, enzyme–substrate complex) worked out at 9.41 µM; on FASN [8] (substrate NADPH), 1.80 µM. Besides, the “lowest concentration with significant inhibition of intracellular FASN activity” value in [9] (p < 0.01, 24 h, breast cancer cells) was 30 µM. In addition, the inhibition at 90 µM in [9] (read-out: maximal inhibition of intracellular FASN enzymatic activity) was > 50%. For the same molecule, on FASN [10] (Mal-CoA (10 μM) or NADPH (10 μM) vs no substrate), the “decrease of k obs by preincubation with Mal-CoA or NADPH” value is listed as 5–10%. In addition, the “k obs, FASN inactivation without any substrate” value on FASN [10] (control, same conditions without substrate) came out at 0.070 min^–1. In addition, at FASN [10] (phloretin 2 mg/mL, incubated at 25 °C), the “k obs, overall reaction activity of FASN” value was found to be 0.0264 min^–1. Besides, the “k obs, FASN inactivation with Ac-CoA” value at FASN [10] (with Ac-CoA (10 μM)) is recorded as 0.025 min^–1. For the same molecule, the “k obs, FASN inactivation with Mal-CoA” value at FASN [10] (with Mal-CoA (10 μM)) worked out at 0.067 min^–1. Also, the “k obs, FASN inactivation with NADPH” value on FASN [10] (with NADPH (10 μM)) was 0.064 min^–1. In addition, the “time-dependent inhibition of KR domain” value on FASN KR domain is on record as “no time-dependent inhibition was observed”. In data set [11], the “β-ketoacyl reduction activity suppressed” value was 3.5%.
